Active and inactive are the calls of the source. The calls are words filed in the database; no cut-off is given here.
Legend:
[1] = tested on: Radical scavenging activity; assay: Antioxidant activity assessed as DPPH radical scavenging activity at 100 uM; assay type: functional
Method in brief: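 Non-enzymatic radical scavenging test: reduction of 1,1-diphenyl-2-picrylhydrazyl (DPPH) measured with test compound up to 100 μM; ascorbic acid and L-cysteine run as reference reductants.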

[2] = biological target: T1, Polyunsaturated fatty acid 5-lipoxygenase (Homo sapiens) (UniProt P09917); assay: Inhibition of human recombinant 5-lipoxygenase-mediated product formation from arachidonic acid assessed as remaining activity at 1 uM after 5 to 10 mins by HPLC analysis
T1 sequence (whole entry): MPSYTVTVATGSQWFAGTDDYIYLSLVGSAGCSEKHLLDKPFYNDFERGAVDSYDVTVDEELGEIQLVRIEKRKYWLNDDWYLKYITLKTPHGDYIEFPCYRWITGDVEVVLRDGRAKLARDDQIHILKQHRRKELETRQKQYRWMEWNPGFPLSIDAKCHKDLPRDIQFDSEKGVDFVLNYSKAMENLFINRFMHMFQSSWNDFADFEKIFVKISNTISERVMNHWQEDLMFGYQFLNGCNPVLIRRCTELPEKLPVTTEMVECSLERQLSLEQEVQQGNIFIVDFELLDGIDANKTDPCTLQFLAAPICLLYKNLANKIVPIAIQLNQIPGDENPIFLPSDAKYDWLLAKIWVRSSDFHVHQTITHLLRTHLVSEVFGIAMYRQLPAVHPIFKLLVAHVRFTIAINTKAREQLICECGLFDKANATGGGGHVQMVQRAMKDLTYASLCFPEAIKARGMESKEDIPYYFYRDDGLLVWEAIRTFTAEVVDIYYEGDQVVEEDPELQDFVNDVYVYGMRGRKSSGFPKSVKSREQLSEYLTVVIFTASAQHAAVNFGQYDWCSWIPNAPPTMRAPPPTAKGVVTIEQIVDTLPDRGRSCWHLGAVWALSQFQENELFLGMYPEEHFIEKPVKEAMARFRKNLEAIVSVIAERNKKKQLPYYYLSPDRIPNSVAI
Method in brief: (§1)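 Human 5-LO expressed in E. coli BL21 (pT3-5LO) at 37 °C, purified and used at once. Enzyme (0.5 μg/mL in PBS/EDTA with 1 mM ATP) preincubated with compound 5–10 min at 4 °C, prewarmed 30 s at 37 °C, started with 2 mM CaCl₂ + 20 μM AA (±1 μM 13(S)-HpODE), 10 min at 37 °C, stopped with cold methanol, products by HPLC.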

[3] = Cytotoxicity in human polymorphonuclear leukocytes assessed as cell viability at 10 uM after 30 mins by MTT assay
[4] = biological target: T2, Prostaglandin E synthase (Homo sapiens) (UniProt O14684); assay: Inhibition of mPGES-1 in human IL-1beta-stimulated A549 cell microsomes assessed as residual activity by measuring reduction of PGE2 formation from PGH2 at 10 uM after 15 mins by RP-HPLC analysis; conditions: Microsome
T2 sequence (whole entry): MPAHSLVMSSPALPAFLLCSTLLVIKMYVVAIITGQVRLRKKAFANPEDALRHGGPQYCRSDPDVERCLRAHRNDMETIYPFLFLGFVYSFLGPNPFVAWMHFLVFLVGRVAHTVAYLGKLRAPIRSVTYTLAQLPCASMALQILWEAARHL
Method in brief: (§2)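 A549 cells in DMEM with 2% FCS for 16 h, induced with IL-1β (1 ng/mL) for 72 h, homogenized. Microsomal pellet (174 000 × g) diluted in 0.1 M potassium phosphate pH 7.4 with 2.5 mM glutathione, given compound or DMSO for 15 min. PGH₂ added (20 μM final), 1 min at 4 °C, stopped with FeCl₂/citric acid. PGE₂ by SPE and RP-HPLC (UV 195 nm), 11β-PGE₂ internal standard. Tested up to 10 μM; IC₅₀ reported only above 50% inhibition at 10 μM.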

[5] = biological target: T3, Polyunsaturated fatty acid 5-lipoxygenase (Homo sapiens, UniProt P09917); assay: Inhibition of human recombinant 5-lipoxygenase-mediated product formation from arachidonic acid after 5 to 10 mins by HPLC analysis; method in brief: as §1
T3 sequence (P09917 whole entry): T1 sequence (whole entry)

[6] = biological target: T3, Polyunsaturated fatty acid 5-lipoxygenase; assay: Inhibition of 5-lipoxygenase-mediated 5(S)-H(p)ETE formation in A23187-stimulated human PMNL incubated 10 mins prior to A23187 challenge
Prostaglandin E synthase = biological target: T4, Prostaglandin E synthase (Homo sapiens, UniProt O14684); assay: Inhibition of mPGES-1 in human IL-1beta-stimulated A549 cell microsomes assessed as reduction of PGE2 formation from PGH2 after 15 mins by RP-HPLC analysis; parameters: species or system Microsome; method in brief: as §2
T4 sequence (O14684 whole entry): T2 sequence (whole entry)

[7] = biological target: T1, Polyunsaturated fatty acid 5-lipoxygenase (Homo sapiens); assay: Selectivity ratio of IC50 for human recombinant 5-lipoxygenase in cell-free system to IC50 for 5-lipoxygenase-mediated 5(S)-H(p)ETE formation in A23187-stimulated PMNL
[8] = biological target: T1, Polyunsaturated fatty acid 5-lipoxygenase (Homo sapiens); assay: Inhibition of human recombinant 5-lipoxygenase-mediated product formation from arachidonic acid assessed as remaining activity at 10 uM after 5 to 10 mins by HPLC analysis; method in brief: as §1
[9] = biological target: Prostaglandin G/H synthase 2 (Homo sapiens) (UniProt P35354); assay: Inhibition of human recombinant COX-2 mediated formation of 12-HHT from arachidonic acid assessed as remaining activity at 10 uM after 5 mins by HPLC analysis
[10] = biological target: Prostaglandin G/H synthase 1 (Ovis aries) (UniProt P05979); assay: Inhibition of ovine COX-1 mediated formation of 12-HHT from arachidonic acid assessed as remaining activity at 10 uM after 5 mins by HPLC analysis
[11] = biological target: T5, Polyunsaturated fatty acid lipoxygenase ALOX15 (Homo sapiens) (UniProt P16050); assay: Inhibition of 15-lipoxygenase in A23187-stimulated human PMNL assessed as reduction of 15(S)-H(P)ETE formation preincubated 15 mins by RP-HPLC analysis in presence of exogenous arachidonic acid
T5 sequence (whole entry): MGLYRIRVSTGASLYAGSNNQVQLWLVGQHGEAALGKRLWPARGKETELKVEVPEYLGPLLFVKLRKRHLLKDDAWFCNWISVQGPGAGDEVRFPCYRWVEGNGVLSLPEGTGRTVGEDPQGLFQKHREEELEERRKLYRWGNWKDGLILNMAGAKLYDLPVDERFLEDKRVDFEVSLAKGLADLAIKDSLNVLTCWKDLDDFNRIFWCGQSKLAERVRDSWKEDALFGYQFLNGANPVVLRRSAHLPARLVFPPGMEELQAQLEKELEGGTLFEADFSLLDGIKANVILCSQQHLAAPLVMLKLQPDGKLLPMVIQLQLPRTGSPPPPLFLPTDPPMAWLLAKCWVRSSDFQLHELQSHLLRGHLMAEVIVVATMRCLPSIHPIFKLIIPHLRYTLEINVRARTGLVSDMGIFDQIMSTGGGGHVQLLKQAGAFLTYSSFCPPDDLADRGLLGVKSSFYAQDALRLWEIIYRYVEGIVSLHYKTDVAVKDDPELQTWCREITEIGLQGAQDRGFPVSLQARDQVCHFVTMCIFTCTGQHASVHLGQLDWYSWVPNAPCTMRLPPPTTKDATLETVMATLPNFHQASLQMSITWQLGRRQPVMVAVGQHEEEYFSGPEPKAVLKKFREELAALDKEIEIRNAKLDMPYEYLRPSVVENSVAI
Method in brief: (§3)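 Freshly isolated human PMNL (5 × 10⁶/mL in PBS pH 7.4 with 1 mg/mL glucose and 1 mM CaCl₂) preincubated with compound 15 min at 37 °C, then stimulated with 2.5 μM A23187 plus exogenous AA for 10 min at 37 °C. Stopped with methanol, PGB₁ added as internal standard, extracted, HPLC: 15(S)-H(p)ETE taken as 15-LO product, 12(S)-H(p)ETE as 12-LO product (platelet-type 12-LO from PMNL-adherent platelets).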

[12] = biological target: T6, Polyunsaturated fatty acid lipoxygenase ALOX12 (Homo sapiens) (UniProt P18054); assay: Inhibition of 12-lipoxygenase in A23187-stimulated human PMNL assessed as reduction of 12(S)-H(P)ETE formation preincubated 15 mins by RP-HPLC analysis in presence of exogenous arachidonic acid; method in brief: as §3
T6 sequence (whole entry): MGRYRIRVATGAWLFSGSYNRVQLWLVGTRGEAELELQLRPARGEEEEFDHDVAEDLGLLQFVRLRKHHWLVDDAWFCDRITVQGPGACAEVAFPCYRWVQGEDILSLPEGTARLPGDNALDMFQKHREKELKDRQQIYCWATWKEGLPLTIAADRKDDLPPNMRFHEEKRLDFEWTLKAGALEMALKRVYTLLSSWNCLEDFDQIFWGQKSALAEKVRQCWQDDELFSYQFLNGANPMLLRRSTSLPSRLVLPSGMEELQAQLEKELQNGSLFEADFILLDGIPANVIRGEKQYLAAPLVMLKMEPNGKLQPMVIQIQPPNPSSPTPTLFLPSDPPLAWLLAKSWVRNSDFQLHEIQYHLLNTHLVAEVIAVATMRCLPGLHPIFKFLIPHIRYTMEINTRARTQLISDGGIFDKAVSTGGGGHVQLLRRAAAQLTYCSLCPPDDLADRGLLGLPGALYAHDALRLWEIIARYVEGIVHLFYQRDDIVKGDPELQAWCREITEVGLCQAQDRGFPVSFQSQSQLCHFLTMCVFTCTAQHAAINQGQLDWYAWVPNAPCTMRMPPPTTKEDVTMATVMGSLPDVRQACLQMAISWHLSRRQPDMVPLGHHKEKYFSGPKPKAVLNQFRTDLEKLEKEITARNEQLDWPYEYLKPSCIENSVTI

[13] = biological target: T5, Polyunsaturated fatty acid lipoxygenase ALOX15 (Homo sapiens); assay: Inhibition of 15-lipoxygenase in A23187-stimulated human PMNL assessed as reduction of 15(S)-H(P)ETE formation up to 10 uM preincubated 15 mins by RP-HPLC analysis in presence of exogenous arachidonic acid; method in brief: as §3
[14] = biological target: T3, Polyunsaturated fatty acid 5-lipoxygenase; assay: Inhibition of 5-lipoxygenase-mediated 5(S)-H(p)ETE formation in fMLP-stimulated human PMNL incubated 10 mins prior to fMLP challenge
[15] = biological target: T3, Polyunsaturated fatty acid 5-lipoxygenase; assay: Inhibition of 5-lipoxygenase in human PMNL S100 supernatant assessed as inhibition of enzyme product formation preincubated for 5 to 10 mins before arachidonic acid addition by HPLC analysis
Method in brief: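 PMNL (5 × 10⁶/mL in PBS/1 mM EDTA) sonicated, centrifuged 100 000 × g for 1 h at 4 °C. S100 diluted in PBS/EDTA with 1 mM ATP, ±1 mM DTT, and preincubated with compound or 0.3% DMSO 5–10 min at 4 °C. Prewarmed 30 s at 37 °C, started with 2 mM CaCl₂ + 20 μM AA, 10 min at 37 °C, stopped with cold methanol, 5-LO products by HPLC.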

[16] = biological target: T6, Polyunsaturated fatty acid lipoxygenase ALOX12 (Homo sapiens); assay: Inhibition of 12-lipoxygenase in A23187-stimulated human PMNL assessed as reduction of 12(S)-H(P)ETE formation up to 10 uM preincubated 15 mins by RP-HPLC analysis in presence of exogenous arachidonic acid; method in brief: as §3

For `N[C@@H](CS)C(=O)O`, the Activity [1] was “Active”.
With `CC(C)c1ccc2c(c1)c(SC(C)(C)C)c(CC(C)(C)C(=O)O)n2Cc1ccc(Cl)cc1` the inhibition [2] was “inactive”.
With `O=C1O[C@H]([C@@H](O)CO)C(O)=C1O` the Activity [1] was “Active”.
With `CCCC/C(=C\c1cc(OCCC2CCCCC2)ccc1OCc1ccc(C(F)(F)F)cc1)C(=O)O` the Activity [3] was “Non-toxic”, the Activity [4] was 74% and the IC50 [5] was 10 µM. The IC50 [6] was 0.4 µM, the IC50 (Prostaglandin E synthase) was > 10 µM and the Ratio IC50 [7] was > 20. The Activity [8] was 55.5%, the Activity [9] was 106% and the Activity [10] was 92.3%.
In the case of `Cc1ccc(-c2cc(C(F)(F)F)nn2-c2ccc(S(N)(=O)=O)cc2)cc1`, the inhibition [11] is reported as “inactive” and the inhibition [12] is reported as “inactive”.
With `CCCCCCC(Sc1nc(OCCc2ccccc2)cc(OCCc2ccccc2)n1)C(=O)O` (stereo unspecified) the inhibition [13] was “inactive”, the IC50 [5] was 2.8 µM and the IC50 (Prostaglandin E synthase) was 2 µM. For the same compound, the IC50 [14] was 0.4 µM, the Activity [1] was “inactive” and the IC50 [15] was 12.5 µM. The inhibition [16] was “inactive”.
